This is a sample that favours compounds with a hit; in the whole collection about 3.5% have one here.
RGS4 pot = potentiators or activators of RGS4; HEK293 M3R/inducible RGS4, carbachol calcium flux Fluo4; stronger effect = lower value; B-score at 10 µM; hit rate 0.92% among 310,000; AID 463111;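 active = B-score of the integrated calcium signal more than 4 SD below the library mean, with starting fluorescence not abnormally high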;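 also: negative B-score means reduced calcium response which marks RGS4 activation or potentiation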
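Material: M3R-expressing HEK293 line, RGS4 induced by doxycycline | Schedule: Overnight RGS4 induction, 30 min dye load 37 °C, 20 min compound RT | Measured by: Fluo4 fluorescence kinetic imaging of calcium | Read-out: Integrated calcium ratio converted to B score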
MrgX1 ag = agonists of human MrgX1 receptor | Q96LB2 | MrgX1-HEK293 cells, Fluo-4 calcium fluorescence, agonist mode; stronger effect = higher value | hit rate 0.44% among 310,000 | AID 588627 | B-score at 10 µM;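 active = calcium response B-score plate-corrected fluorescence ratio at least 3 library SD, with starting fluorescence B-score inside 5 SD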
Target sequence (Q96LB2 whole entry, looked up): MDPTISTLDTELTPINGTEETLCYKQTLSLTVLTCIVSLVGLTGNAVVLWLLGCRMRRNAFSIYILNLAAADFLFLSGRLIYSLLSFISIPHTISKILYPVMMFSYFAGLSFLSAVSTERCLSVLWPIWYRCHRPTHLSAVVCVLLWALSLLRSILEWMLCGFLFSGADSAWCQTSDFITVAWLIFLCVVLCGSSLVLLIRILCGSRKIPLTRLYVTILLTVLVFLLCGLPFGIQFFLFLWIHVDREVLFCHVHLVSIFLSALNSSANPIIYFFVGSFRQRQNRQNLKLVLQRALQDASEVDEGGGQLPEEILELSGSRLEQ
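Test system: HEK293 cells stably expressing human MrgX1 receptor; amount: 15,000 cells per well; doses: compound delivered in addition one of three; times: overnight plating before 1 h dye loading; detection: Fluo-4 NW calcium-flux fluorescence, kinetic read; read-out basis: B-scored fluorescence response ratio; controls: positive and negative controls per plate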
MrgX1 antag = human MrgX1 receptor antagonism, primary screen | hit rate 1.3% among 310,000 | Q96LB2 | B-score at 10 µM | MRGX1-HEK293 calcium flux, Fluo-4, BAM8-22 antagonism; stronger effect = lower value;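 active = calcium-response B-score plate-corrected more than 3 library SD below zero, starting fluorescence within 5 deviations, no agonist response on first addition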;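 also: peak minus trough fluorescence over baseline after final BAM8-22 challenge near maximal dose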
RGS4 inh = inhibitors of human RGS4. P49798. HEK293 M3R/RGS4 inducible, Fluo-4 calcium flux; stronger effect = higher value; triggered by carbachol at its EC20. B-score at 10 µM. hit rate 0.45% among 310,000;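 active = B-score, a plate-corrected calcium signal, over three deviations above library mean, with baseline fluorescence within five deviations of library mean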;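 also: RGS4 expression induced by doxycycline in cells with stable M3 receptor; B-score is computed from the integrated fluorescence ratio over baseline after carbachol; higher B-score means a larger calcium signal and so more RGS4 inhibition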
Target sequence (P49798 whole entry, looked up): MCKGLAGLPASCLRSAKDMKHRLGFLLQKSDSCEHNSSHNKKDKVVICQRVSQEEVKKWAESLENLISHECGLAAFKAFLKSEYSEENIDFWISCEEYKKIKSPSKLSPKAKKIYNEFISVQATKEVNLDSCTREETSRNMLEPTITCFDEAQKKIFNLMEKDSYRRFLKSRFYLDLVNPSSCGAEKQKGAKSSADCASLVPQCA
MrgX1 allo act = human MrgX1 positive allosteric modulation, primary screen; Q96LB2; MrgX1-HEK293, Fluo-4 calcium flux, FDSS; stronger effect = higher value; B-score at 10 µM; hit rate 0.63% among 310,000; AID 588675;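 active = plate-corrected calcium response at least 3 library SD above typical, normal starting fluorescence, not activating the receptor alone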;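 also: compound read alongside a low EC10 to EC30 dose of BAM8-22 agonist; peak minus trough fluorescence over baseline measured at the second addition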
RGS4 block valid = RGS4 inhibitor validation; shares compounds with RGS4 inh; HEK293 M3R/RGS4, carbachol calcium Fluo-4 fluorescence; carbachol added at its EC20; 0 = buffer wells, 100 = carbachol control; calcium response, % at 10 µM; hit rate 65% among 1,700; AID 492999;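 active = duplicate-averaged calcium response above the buffer-only control mean plus 5 SD of those controls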;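 also: integrated fluorescence ratio F max minus min over baseline F0; higher response in RGS4-induced cells means RGS4 inhibition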
RGS4 uninduced = counter-screen for RGS4 inhibitors: effect in non-induced cells | shares compounds with RGS4 inh | HEK293 M3R non-induced, carbachol calcium Fluo-4; submaximal (EC20) carbachol stimulus; buffer wells 0%, carbachol control wells 100% | hit rate 20% among 1,900 | activity (percent), % at 10 µM; call rule not given here;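 also: RGS4 induction absent so cells express M3R without RGS4; higher means more calcium signal and flags a non-specific hit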
RGS4 inh ctr2 = second counter-screen for RGS4 inhibitors: non-induced cells without carbachol. shares compounds with RGS4 inh. HEK293 M3R/RGS4 non-induced, Fluo-4 calcium, no carbachol; normalised: buffer wells 0%, carbachol wells 100%. calcium response (agonist-mode artifact), % at 10 µM. hit rate 22% among 1,900. AID 493001;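 active = duplicate-averaged calcium rise in uninduced cells above buffer wells' mean plus 5 SD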
Hits are given with their value; . = inactive; / = no result given.

SMILES	RGS4 pot	MrgX1 ag	MrgX1 antag	RGS4 inh	MrgX1 allo act	RGS4 block valid	RGS4 uninduced	RGS4 inh ctr2
COc1cccc(/C=C2/C(=O)NN(c3ccc(F)cc3)C2=O)c1	.	.	.	.	.	/	.	.
Cn1cccc1/C=C(/C#N)C(N)=S	.	.	.	.	.	/	/	/
O=C1NCC(c2ccccc2)C1C(=O)N/N=C\c1ccc(-c2cccc(Cl)c2Cl)o1 (stereo not drawn)	.	.	.	.	.	/	/	/
CC1CCN(c2c(NCC3CCC(C(=O)NCCCc4ccccc4)CC3)c(=O)c2=O)CC1 (stereo not drawn)	.	.	.	6.4	.	6.0%	.	.
Cc1ccc(SCCNC(=O)c2ccc([N+](=O)[O-])c(C)c2)cc1	.	.	.	.	.	/	/	/
Cc1cc(C(=O)Nc2nc3ccc(Cl)cc3s2)nn1C	.	.	.	5	.	10%	.	.
CCOc1cc(/C=C2/C(=O)ON=C2C)ccc1OCc1ccccc1F	-7	.	.	9.4	.	.	.	94%
COc1ccc(CCNC(=O)CC2COc3ccccc3O2)cc1OC (stereo not drawn)	.	.	.	13	.	.	.	.
COc1ccc(S(=O)(=O)n2nc(-c3cc(OC)c(OC)c(OC)c3)cc2N)cc1OC	/	.	.	/	.	/	/	/
CC(C)(C)c1cc(NCc2ccccn2)n2ncc(-c3ccccc3)c2n1	.	.	.	.	.	/	/	/
Fc1cccc(Nc2nc3ccccc3n3nnnc23)c1	.	.	.	.	.	/	/	/
CCOc1ccc(CC(=O)Nc2cc(=O)n(C)c(=O)n2C)cc1	.	.	.	.	.	/	/	/
Clc1ccc(-c2csc(N/N=C/c3ccco3)n2)cc1	.	.	.	.	.	/	/	/
O=C(Nc1ccc2nc3n(c(=O)c2c1)CCCCC3)c1cc([N+](=O)[O-])ccc1F	.	.	.	.	.	/	/	/
COc1ccc(-c2csc(Nc3cc(C)ccn3)n2)cc1C	.	.	.	9.77	.	34.0%	39.0%	.
Nc1n[nH]c(C2CC2)c1N=Nc1ccc(Cl)cc1	.	.	.	7	.	6.5%	.	.
COC(=O)C1=C(CS(=O)(=O)c2ccccc2)NC(=O)NC1c1ccc(OC)c(OC)c1 (stereo not drawn)	.	.	.	.	.	.	.	.
CC(=O)Nc1sc(N/N=C/c2ccc(C)cc2)nc1-c1ccc(C)cc1	.	.	.	.	.	/	/	/
CC(=O)OCCNc1cc(Sc2nc3ccccc3[nH]2)c2nonc2c1[N+](=O)[O-]	.	.	.	15	.	6.5%	.	.
COC(=O)[C@H]1C[C@@H](c2ccccc2)[C@H](C)C1(C)C	/	.	.	/	.	/	/	/
Nc1nc(Nc2ccc(Cl)cc2)nc(NCc2ccco2)c1[N+](=O)[O-]	.	.	.	.	.	/	.	.
Cc1cccc(NC(=O)COC(=O)c2ccccc2SCC(=O)N2CCCC2)c1	.	.	.	.	.	/	/	/
CCc1cc(-c2[nH]ncc2-c2ccc([N+](=O)[O-])cc2)c(O)cc1OC	.	.	.	12	26	34%	.	.
CCOC(=O)Cn1cc(/C=C/[N+](=O)[O-])c2ccccc21	.	33	.	17	.	56%	61%	14%
O=C(Nc1nnc(CC2=CCCCC2)s1)Nc1ccccc1F	.	.	.	.	.	/	/	/
SMILES	RGS4 pot	MrgX1 ag	MrgX1 antag	RGS4 inh	MrgX1 allo act	RGS4 block valid	RGS4 uninduced	RGS4 inh ctr2
CC1CCN(Cc2c(O)ccc3c(=O)c(-c4nc5ccccc5s4)c(N)oc23)CC1	.	.	.	6.3	.	12%	.	.
Cc1ccc2sc(N3CCN(CCNC(=O)c4ccco4)CC3)nc2c1C	.	.	.	.	.	/	/	/
CC1CCN(c2nc(-c3ccco3)c3c(c2C#N)CC(C)(C)OC3)CC1	.	.	.	.	.	.	.	15%
CCOC(=O)COc1ccc(/C=C/[N+](=O)[O-])c(OCC(=O)OCC)c1	.	.	.	11	.	24%	34%	.
COc1ccc(NC(=O)[C@H](C)NC(=O)C2CCN(S(=O)(=O)c3ccc(OC)cc3)CC2)cc1	.	.	.	.	.	/	/	/
COCC(=O)N1CCC(Oc2ccc(C(=O)N(C)Cc3nccs3)cc2)CC1	.	.	.	.	.	/	/	/
O=C(NC(C(=O)N/N=C/c1ccccc1)c1n[nH]c(=O)c2ccccc12)c1ccccc1 (stereo not drawn)	.	.	.	.	.	.	.	10%
COc1cc(/C=C2\C(=O)ON=C2c2ccc(Cl)cc2)ccc1O	.	27	.	.	.	/	.	56%
CCOC(=O)CSC1=NC(=O)/C(=C/c2ccc(OC)cc2)S1	.	.	.	4.8	.	34%	.	85%
COC(=O)c1ccc(Cn2cc(/C=C\[N+](=O)[O-])c3ccccc32)o1	.	.	.	5.4	.	67%	48%	40%
CCOC(=O)C1=C(COC(=O)C2(C)CC2(Cl)Cl)NC(=O)NC1c1ccccc1 (stereo not drawn)	.	.	.	.	.	/	/	/
O=C1COc2ccc(C(=O)CCl)cc2N1	.	.	.	13	.	66%	58%	9.5%
Cc1ccc(-n2cc(CN3CCN(C(=O)c4ncn[nH]4)CC3)c(-c3ccc(F)cc3)n2)cc1	.	.	.	.	.	/	/	/
CCCCc1nc2n[nH]c(N)c2c2c1CSC(C)(C)C2	.	.	.	4.7	.	.	.	.
CSc1nnc(-c2cc(Br)ccc2N=Cc2c(C)[nH]n(-c3ccccc3)c2=O)c(=O)[nH]1	.	.	.	.	.	/	/	/
CCOCCCNC(=O)CN1C(=O)CSc2ccc(S(=O)(=O)N3CCOCC3)cc21	.	.	.	.	.	.	.	.
COc1cccc(CC(NC(C)=O)C(=O)NC2CCN(C(=O)Nc3ccc(C)cc3)CC2)c1 (stereo not drawn)	.	/	/	.	/	/	/	/
COc1cccc(/C=C/C(=O)OCC(=O)NCCC2=CCCCC2)c1	.	.	.	.	.	/	/	/

Bioassay records: PubChem BioAssay, Johns Hopkins Ion Channel Center
